Measured values from ChEMBL document CHEMBL1152982, “Synthetic analogue of rocaglaol displays a potent and selective cytotoxicity in cancer cells: involvement of apoptosis inducing factor and caspase-12” (J Med Chem, 2009).
Active and inactive are the calls of the source. No cut-off for these calls is given here. Residues, ends and D or L forms follow the SMILES beside them. *: point of attachment. Cbz = O=C(OCc1ccccc1)*; CH2F = FC*

Columns and labels:
HL-60 [1] = assay: Cytotoxicity against human HL60 cells after 72 hrs by MTS assay; format: functional, cell-based; settings: HL-60, 72 h
In short: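 HL60 cells exposed to compound for 72 h; proliferation/viability read by MTS assay. IC50 taken from dose-response curves run in duplicate.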

HCT-116 = assay: Cytotoxicity against human HCT116 cells after 72 hrs by MTS assay; format: functional, cell-based; settings: HCT-116, 72 h
In short: (§1)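 Human cancer lines treated for 72 h and proliferation/viability read by MTS assay; dose-response curves in duplicate with IC50 taken from the curves; MCF7R is the P-gp (MDR1)-expressing resistant line.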

H9c2 [2] = assay: Induction of apoptosis in rat H9c2 cells at 0.5 to 50 nM after 24 hrs by FACS analysis; format: cell-based; settings: h9c2, 24 h, 0.05 µM
In short: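 Rat H9c2 cardiomyoblasts treated 24 h (0.5-50 nM) or 24, 48 and 72 h (20 nM) versus vehicle; annexin V plus propidium iodide labeling and FACS for apoptosis; viability in parallel by MTS; doxorubicin 1 μM as positive control.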

HepG2 [3] = assay: Enhancement of doxorubicin-induced cytotoxicity against human HepG2 cells after 72 hrs by MTS assay; format: functional, cell-based
In short: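 HepG2 cells given the test agent alone or together with 150 nM doxorubicin for 72 h; proliferation by MTS assay; duplicate experiments, n = 3.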

HL-60 [4] = assay: Antiproliferative activity against human HL60 cells at 50 nM in presence of caspase inhibitor Z-VAD-FMK; format: functional, cell-based
In short: (§2)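 HL60 cells exposed for 72 h, with or without co-treatment with Z-VAD-FMK (50 μM), necrostatin-1 (50 μM) or 3-methyladenine (2 mM). Antiproliferative effect was compared against vehicle.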

[5] = target: ATP-dependent translocase ABCB1 (Homo sapiens, UniProt P08183); assay: Inhibition of P-glycoprotein expressing human MCF7 cells assessed as change in rhodamine 123 efflux at 0.1 to 1 uM; format: cell-based
HL-60 [6] = assay: Cell cycle arrest in human HL60 cells assessed as accumulation of cells in G2/M phase at 200 nM after 48 hrs by FACS analysis; format: functional, cell-based
In short: (§3)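 HL60 cells treated for 48 h; vehicle control 1% DMSO, doxorubicin as positive control. Propidium iodide staining, DNA content by flow cytometry giving cell-cycle distribution (G2/M, G0-G1 peaks); n = 4, each sample in duplicate.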

HL-60 [7] = assay: Antiproliferative activity against human HL60 cells at 50 nM in presence of […] inhibitor 3-methyladenine; format: functional, cell-based; in short: as §2
HL-60 [8] = assay: Cell cycle arrest in human HL60 cells assessed as accumulation of cells in G2/M phase at 20 nM after 48 hrs by FACS analysis; format: functional, cell-based; in short: as §3
HCT-15 = assay: Cytotoxicity against human HCT15 cells after 72 hrs by MTS assay; format: functional, cell-based; in short: as §1
HL-60 [9] = assay: Induction of apoptosis in human HL60 cells assessed as caspase 3/7-mediated DEVD-AMC substrate cleavage at 1 to 1000 nM after 48 hrs by spectroscopy; format: functional, cell-based
In short: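 HL60 cells treated 48 h, doxorubicin as positive control; whole-cell extracts incubated with DEVD-AMC, fluorescence release followed over time; rate from slope of linear phase, expressed as fold-activation over DMSO-treated control.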

KB = assay: Cytotoxicity against human KB cells after 72 hrs by MTS assay; format: functional, cell-based; in short: as §1
HL-60 [10] = assay: Antiproliferative activity against human HL60 cells at 50 nM in presence of […] inhibitor necrostatin 1; format: functional, cell-based; in short: as §2
HL-60 [11] = assay: Cell cycle arrest in human HL60 cells assessed as increase in G0/G1 peak at 200 nM after 48 hrs by FACS analysis; format: functional, cell-based; in short: as §3
MCF7 [12] = assay: Cytotoxicity against human MCF7 cells expressing P-glycoprotein after 72 hrs by MTS assay; format: functional, cell-based; in short: as §1
HL-60 [13] = assay: Cell cycle arrest in human HL60 cells assessed as increase in G0/G1 peak at 20 nM after 48 hrs by FACS analysis; format: functional, cell-based; in short: as §3
HepG2 [14] = assay: Cytotoxicity against human HepG2 cells after 72 hrs by MTS assay; format: functional, cell-based; in short: as §1
MCF7 [15] = assay: Cytotoxicity against human MCF7 cells after 72 hrs by MTS assay; format: functional, cell-based; in short: as §1
HL-60 [16] = assay: Inhibition of proteasome activity in human HL60 cells at 20 to 200 nM; format: subcellular
In short: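 Lysates of HL60 cells incubated with compound; in vitro chymotrypsin-like and trypsin-like proteasome activities measured with fluorogenic AMC substrates (LLVY-AMC, RLR-AMC).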

HL-60 [17] = assay: Inhibition of chymotrypsin-like activity of proteasome in human HL60 cells at 100 nM
In short: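 Lysates of HL60 cells treated with compound; chymotrypsin-like proteasome activity of the lysate measured in vitro.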

HL-60 [18] = assay: Cytotoxicity against human HL60 cells; format: functional, cell-based
HeLa = assay: Binding affinity to eIF4A in human HeLa cell extract by agarose pulldown assay; format: cell-free
[19] = Inhibition of cap-dependent […] of firefly luciferase in mouse Krebs2 cell extract; format: functional, cell-free
[20] = Drug localization in endoplasmic reticulum of human HeLa cells after 2 hrs by ER tracker; format: ADME, cell-based
In short: (§4)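 Live HeLa cells incubated with 50 μM fluorescent probe for 2 h, then 15 min with 1 μM organelle dye: Mito-Tracker Red (mitochondria), ER-tracker red (endoplasmic reticulum), or BODIPY 558/568 brefeldin A (ER plus Golgi). Localization judged by overlap of probe and dye signals in merged confocal images.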

[21] = Drug localization in golgi apparatus of human HeLa cells after 2 hrs by Brefeldin tracker; format: ADME, cell-based; in short: as §4
[22] = Drug localization in mitochondria of human HeLa cells after 2 hrs by Mito-Tracker Red dye
[23] = Drug localization in endoplasmic reticulum of human HeLa cells at 50 uM after 2 hrs by ER tracker; format: ADME, cell-based; in short: as §4
[24] = Drug localization in mitochondria of human HeLa cells at 50 uM after 2 hrs by Mito-Tracker Red dye; format: ADME; in short: as §4
H9c2 [25] = assay: Induction of apoptosis in rat H9c2 cells at 1 uM after 24 hrs by FACS analysis; format: cell-based; settings: h9c2, 24 h
In short: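 Rat H9c2 cardiomyoblasts treated 24 h with compound or vehicle. Cells labeled with annexin V and propidium iodide and analyzed by FACS for apoptosis.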

HL-60 [26] = assay: Induction of apoptosis in human HL60 cells assessed as increase in caspase 3/7-mediated at 1 uM after 48 hrs measured by spectroscopy; format: functional
In short: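 HL60 cells treated 48 h. Whole-cell extracts tested for cleavage of the caspase-3 substrate DEVD-AMC, with fluorescence release read spectroscopically. Rates taken from the slope of the linear time course and expressed as fold-activation over the DMSO-treated control.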

[27] = Homo sapiens, HCT-15, 72 h, read-out: IC50
[28] = Homo sapiens, MCF7, 72 h, read-out: IC50
[29] = Homo sapiens, HepG2, 72 h, read-out: IC50

Chain of ATP-dependent translocase ABCB1 (P08183 whole entry): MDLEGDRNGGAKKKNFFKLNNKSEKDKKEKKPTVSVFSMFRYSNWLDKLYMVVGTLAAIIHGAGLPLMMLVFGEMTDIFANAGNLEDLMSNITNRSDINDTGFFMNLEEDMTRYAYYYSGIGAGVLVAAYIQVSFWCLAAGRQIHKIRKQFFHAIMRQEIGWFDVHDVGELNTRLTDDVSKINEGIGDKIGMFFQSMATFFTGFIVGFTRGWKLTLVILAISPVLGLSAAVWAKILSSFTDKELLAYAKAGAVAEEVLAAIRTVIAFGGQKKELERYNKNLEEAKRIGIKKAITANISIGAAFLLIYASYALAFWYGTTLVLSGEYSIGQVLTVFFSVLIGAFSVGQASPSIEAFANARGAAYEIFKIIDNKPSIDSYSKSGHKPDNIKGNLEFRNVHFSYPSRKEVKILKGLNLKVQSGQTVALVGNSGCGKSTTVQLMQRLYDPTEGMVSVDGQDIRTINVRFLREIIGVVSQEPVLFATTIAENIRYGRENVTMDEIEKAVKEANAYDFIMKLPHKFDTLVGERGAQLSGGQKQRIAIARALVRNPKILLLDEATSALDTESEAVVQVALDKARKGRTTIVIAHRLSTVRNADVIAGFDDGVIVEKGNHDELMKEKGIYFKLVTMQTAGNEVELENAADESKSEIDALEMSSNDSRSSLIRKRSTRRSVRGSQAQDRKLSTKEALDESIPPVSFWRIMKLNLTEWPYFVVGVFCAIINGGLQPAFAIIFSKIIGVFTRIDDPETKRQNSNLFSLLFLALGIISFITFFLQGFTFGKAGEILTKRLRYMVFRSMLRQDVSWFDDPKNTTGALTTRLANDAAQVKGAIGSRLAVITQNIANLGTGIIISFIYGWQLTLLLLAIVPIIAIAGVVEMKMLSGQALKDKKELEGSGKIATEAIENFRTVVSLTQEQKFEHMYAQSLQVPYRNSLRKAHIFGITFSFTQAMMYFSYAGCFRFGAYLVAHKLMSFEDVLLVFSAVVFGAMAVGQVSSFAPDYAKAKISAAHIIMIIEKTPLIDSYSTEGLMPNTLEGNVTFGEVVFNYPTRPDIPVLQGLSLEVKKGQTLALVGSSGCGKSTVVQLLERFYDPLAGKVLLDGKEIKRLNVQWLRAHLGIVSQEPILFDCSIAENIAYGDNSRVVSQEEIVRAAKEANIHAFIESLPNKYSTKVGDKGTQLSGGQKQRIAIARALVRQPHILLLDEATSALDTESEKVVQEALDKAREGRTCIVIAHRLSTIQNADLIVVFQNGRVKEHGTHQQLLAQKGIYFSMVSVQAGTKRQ

## COc1ccc([C@@]23Oc4cc(OC)cc(OC)c4[C@]2(O)[C@H](O)C[C@H]3c2ccccc2)cc1 (racemic) [ROCAGLAOL]
HL-60 [1]
  IC50: 3 nM
HCT-116
  IC50: 6 nM
H9c2 [2]
  Activity: Not Active
HepG2 [3]
  Activity: Active
HL-60 [4]
  Activity: inactive
[5]
  Activity: Not Active
HL-60 [6]
  Activity: Active
HL-60 [7]
  Activity: inactive
HL-60 [8]
  Activity: Active
HCT-15; [27]
  IC50: 6 nM
HL-60 [9]
  Activity: inactive
KB
  IC50: 2 nM
HL-60 [10]
  Activity: inactive
HL-60 [11]
  Activity: Active
MCF7 [12]; [28]
  IC50: 4 nM
HL-60 [13]
  Activity: Active
HepG2 [14]; [29]
  IC50: 70 nM
MCF7 [15]; [28]
  IC50: 4 nM
HL-60 [16]
  Activity: inactive

## CC(C)C[C@H](NC(=O)[C@H](Cc1ccccc1)NC(=O)c1cnccn1)B(O)O
HL-60 [17]
  Activity: Active

## COc1ccc([C@@H]2C[C@@H](O)[C@@]3(O)c4c(OC)cc(OC)cc4O[C@@]23c2ccccc2)cc1
HL-60 [1]
  IC50: > 10000 nM
HCT-116
  IC50: > 10000 nM
[5]
  Activity: Not Active
HCT-15; hct-15
  IC50: Not Active
KB
  IC50: > 10000 nM
MCF7 [12]; [28]
  IC50: > 10000 nM
HepG2 [14]; hepg2
  IC50: Not Active
MCF7 [15]; mcf7
  IC50: Not Active

## COc1cc(OC)c2c(c1)O[C@@]1(c3ccccc3)[C@H](c3ccccc3)C[C@@H](O)[C@@]21O
HL-60 [1]
  IC50: 6000 nM
HCT-116
  IC50: 6000 nM
[5]
  Activity: Not Active
HCT-15; [27]
  IC50: 8000 nM
KB
  IC50: 2500 nM
MCF7 [12]; [28]
  IC50: 10000 nM
HepG2 [14]; [29]
  IC50: > 10000 nM
MCF7 [15]; [28]
  IC50: 10000 nM

## COC(=O)C[C@H](NC(=O)[C@H](C)NC(=O)[C@@H](NC(=O)[C@H](C)NC(=O)OCc1ccccc1)[C@@H](C)O)C(=O)CF (Cbz-ATAD(OMe)-CH2F)
HL-60 [18]
  Activity: Active

## CC(=O)O[C@@]12CO[C@@H]1C[C@H](O)[C@@]1(C)C(=O)[C@H](O)C3=C(C)[C@@H](OC(=O)[C@H](O)[C@@H](NC(=O)OC(C)(C)C)c4ccccc4)C[C@@](O)([C@@H](OC(=O)c4ccccc4)[C@H]21)C3(C)C.O.O.O [DOCETAXEL]
HL-60 [1]
  IC50: 0.5 nM
HCT-116
  IC50: 0.5 nM
HCT-15; [27]
  IC50: 13 nM
KB
  IC50: 0.2 nM
MCF7 [12]; mcf7
  IC50: Not Active
HepG2 [14]; hepg2
  IC50: Not Active
MCF7 [15]; mcf7
  IC50: Not Active

## COc1cc(OC)c2c(c1)O[C@@]1(c3ccc(Br)cc3)[C@H](c3ccccc3)[C@@H](C(=O)NCCOCCOCCOCCOCCOCCOCN)[C@@H](O)[C@@]21O
HeLa
  Activity: inactive

## COC(=O)[C@H]1[C@@H](OC=O)[C@@]2(O)c3c(OC)cc(OC)cc3O[C@@]2(c2ccc(OC)cc2)[C@@H]1c1ccccc1
[19]
  IC50: 3000 nM

## CC[C@@]1(O)C(=O)OCc2c1cc1n(c2=O)Cc2cc3ccccc3nc2-1 [CAMPTOTHECIN]
HL-60 [1]
  IC50: 6 nM
HCT-116
  IC50: 2 nM
HCT-15; [27]
  IC50: 3 nM
KB
  IC50: 38 nM
MCF7 [12]; [28]
  IC50: 3 nM
HepG2 [14]; [29]
  IC50: 455 nM
MCF7 [15]; [28]
  IC50: 10 nM

## COC(=O)[C@H]1[C@@H](O)[C@@]2(O)c3c(OC)cc(O[C@@H]4O[C@@H]([C@H](O)CO)CO[C@H]4OC)cc3O[C@@]2(c2ccc(OC)cc2)[C@@H]1c1ccccc1 [SILVESTROL]
[19]
  IC50: 300 nM

## CC(=O)NCCOCCOCCNC(=O)Cc1cc(=O)oc2cc(N(C)C)ccc12
[20]
  Activity: Not Active
[21]
  Activity: Not Active
[22]
  Activity: Not Active
HL-60 [11]
  Activity: inactive

## COc1ccc2c(c1)O[C@@]1(c3ccc(Br)cc3)[C@H](c3ccccc3)[C@@H](C(=O)NCCOCCOCCNC(=O)Cc3cc(=O)oc4cc(N(C)C)ccc34)[C@@H](O)[C@@]21O
HL-60 [1]
  IC50: 130 nM
[23]
  Activity: Active
[24]
  Activity: Not Active

## CC[C@]1(O)C[C@@H]2CN(CCc3c([nH]c4ccccc34)[C@@](C(=O)OC)(c3cc4c(cc3OC)N(C)[C@H]3[C@@](O)(C(=O)OC)[C@H](OC(C)=O)[C@]5(CC)C=CCN6CC[C@]43[C@@H]65)C2)C1 [VINBLASTINE]
HL-60 [1]
  IC50: 1 nM
HCT-116
  IC50: 1.3 nM
HCT-15; [27]
  IC50: 10 nM
KB
  IC50: 0.8 nM
MCF7 [12]; mcf7
  IC50: Not Active
HepG2 [14]; hepg2
  IC50: Not Active
MCF7 [15]; [28]
  IC50: 4.6 nM

## COc1cccc2c1C(=O)c1c(O)c3c(c(O)c1C2=O)C[C@@](O)(C(=O)CO)C[C@@H]3O[C@H]1C[C@H](N)[C@H](O)[C@H](C)O1 [DOXORUBICIN]
HL-60 [1]
  IC50: 13 nM
HCT-116
  IC50: 6 nM
HL-60 [8]
  Activity: Active
HCT-15; [27]
  IC50: 81 nM
H9c2 [25]
  fold change (FC): 3
KB
  IC50: 1 nM
HL-60 [26]
  fold change (FC): 14
MCF7 [12]; [28]
  IC50: 58 nM
HepG2 [14]; [29]
  IC50: 240 nM
MCF7 [15]; [28]
  IC50: 12 nM
